From ChEMBL document CHEMBL1158076, “Bioactive guaianolides from siyekucai (Ixeris chinensis)” (J Nat Prod, 2006)
Where a name gives a salt, the structure may show the parent alone. The source made the active and inactive calls. The calls are words filed in the database; no cut-off is given here.

Key:
A549 [1] = experiment: Inhibition of ICAM1 induction in human A549 cells in presence of IL1alpha; assay type: functional, cell-based
A549 [2] = experiment: Cytotoxicity against human A549 cells after 24 hrs by MTT method; assay type: cell-based; conditions: A549, 24 h
Procedure, shortened: (§1)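 A549 cells were exposed to serial dilutions for 24 h and viability was read by MTT, in triplicate cultures. Viability (%) = (experimental − background absorbance)/(control − background absorbance) × 100, and IC50 was derived from it.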

WI-38 = experiment: Cytotoxicity against human WI38 cells; assay type: functional, cell-based
WI-38 VA13 = experiment: Cytotoxicity against human VA13 cells; assay type: functional, cell-based
[3] = Cytotoxicity against human Hep G2 cells; assay type: functional, cell-based; conditions: HepG2
A549 [4] = experiment: Inhibition of ICAM1 induction in human A549 cells pretreated for 1 hr in presence of IL1alpha for 6 hrs; assay type: functional, cell-based
A549 [5] = experiment: Inhibition of ICAM1 induction in human A549 cells pretreated for 1 hr in presence of TNFalpha for 6 hrs; assay type: functional, cell-based
A549 [6] = experiment: Inhibition of ICAM1 induction in human A549 cells <100 uM pretreated for 1 hr at in presence of IL1alpha for 6 hrs; assay type: functional, cell-based
A549 [7] = experiment: Inhibition of ICAM1 induction in human A549 cells at <100 uM pretreated for 1 hr in presence of TNFalpha for 6 hrs; assay type: functional, cell-based
A549 [8] = experiment: Cytotoxicity against human A549 cells at <100 uM after 24 hrs by MTT method; assay type: cell-based; conditions: a549, 24 h; procedure, shortened: as §1

Row | Compound | IC50 (A549 [1]) [µM] | IC50 (A549 [2]) [µM] | IC50 (WI-38) [µM] | IC50 (WI-38 VA13) [µM] | IC50 [3] [µM] | IC50 (A549 [4]) [µM] | IC50 (A549 [5]) [µM] | Activity (A549 [6]) | Activity (A549 [7]) | Activity (A549 [8])
1 | C=C1C(=O)O[C@@H]2C3=C(C)C(=O)C[C@H]3[C@](C)(O)CC[C@@H]12 | 20.9 | > 100 | 24 | 22 | 23 |  |  |  |  | 
2 | C=C1C(=O)O[C@@H]2[C@H]3[C@H](C)C(=O)C[C@H]3[C@](C)(O)CC[C@@H]12 |  | > 100 | 25 | 27 | 22 | 16.4 | 16.8 |  |  | 
3 | COc1cccc2c1C(=O)c1c(O)c3c(c(O)c1C2=O)C[C@@](O)(C(=O)CO)C[C@@H]3O[C@H]1C[C@H](N)[C@H](O)[C@H](C)O1 [DOXORUBICIN HYDROCHLORIDE] |  |  | 0.7 | 0.4 |  |  |  |  |  | 
4 | C=C1C(=O)O[C@@H]2[C@H]3C(=C)[C@@H](O[C@@H]4O[C@H](COC(=O)Cc5ccc(O)cc5)[C@@H](O)[C@H](O)[C@H]4O)C[C@H]3C(=C)C[C@@H](OC(=O)Cc3ccc(O)cc3)[C@@H]12 [IXEROCHINOSIDE] |  | > 100 |  |  |  | > 100 | > 100 | inactive | inactive | Non-toxic
5 | CC(=O)O[C@H]1C(=O)[C@@]2(C)[C@H]([C@H](OC(=O)c3ccccc3)[C@]3(O)C[C@H](OC(=O)[C@H](O)[C@@H](NC(=O)c4ccccc4)c4ccccc4)C(C)=C1C3(C)C)[C@]1(OC(C)=O)CO[C@@H]1C[C@@H]2O [PACLITAXEL] |  |  | 0.04 |  |  |  |  |  |  | 
6 | C=C1C(=O)C[C@@H]2[C@H]1[C@H]1OC(=O)C(=C)[C@@H]1CC[C@@]2(C)O |  | 64.9 |  |  |  | 10.9 | 11.4 |  |  | 
7 | C=C1[C@@H]2[C@H]3OC(=O)C(=C)[C@@H]3CC[C@@](C)(O)[C@@H]2C[C@@H]1O[C@@H]1O[C@H](COC(=O)Cc2ccc(O)cc2)[C@@H](O)[C@H](O)[C@H]1OC(=O)Cc1ccc(O)cc1 [CHINENSIOLIDE E] |  | > 100 | 23 | 0.72 | 140 | > 100 | > 100 | inactive | inactive | Non-toxic
8 | C=C1C(=O)O[C@@H]2[C@H]3C(CO)=CC(=O)C3=C(C)CC[C@@H]12 |  | > 100 | 2.7 | 8.5 | 25 | 16.1 | 20.1 |  |  | 
9 | C[C@@H]1C(=O)O[C@H]2[C@H]1CC[C@@](C)(O)[C@@H]1CC(=O)[C@@H](C)[C@H]21 |  |  | 32 | 160 | 230 |  |  |  |  | 
10 | CC1=C2[C@H]3OC(=O)[C@@H](C)[C@@H]3CC[C@@](C)(O)[C@@H]2CC1=O |  | > 100 | 25 | 130 | 230 | > 100 | > 100 | inactive | inactive | Non-toxic
